Key:
Type in all cases: functional, cell-based
HeLa = assay: Cytotoxicity against human HeLa cells by MTT assay
Summary of the method: (§1)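 Colorimetric MTT assay, run as quintuplicate dose-response tests. Cytotoxic effect was plotted against log10 of drug concentration for each cell line. IC50 is the concentration that reduced the optical density of treated cells by 50% relative to untreated cells. 5-fluorouracil served as control.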

A549 = assay: Cytotoxicity against human A549 cells by MTT assay; summary of the method: as §1
[1] = Cytotoxicity against human QGY cells by MTT assay; summary of the method: as §1

Compound | IC50 (HeLa) [µM] | IC50 (A549) [µM] | IC50 [1] [µM]
CCOC(=O)C12C(=O)OCC=C1COC2c1ccccc1 (centres undefined) | 12.8 | > 1000 | > 1000
CCOC(=O)C12C(=O)OCC=C1COC2c1ccccc1F (centres undefined) | 22.1 | > 1000 | > 1000
CCOC(=O)C12C(=O)OCC=C1COC2c1ccc(F)cc1 (centres undefined) | 22.9 | > 1000 | > 1000
CCOC(=O)C12C(=O)OCC=C1COC2c1cccc(Cl)c1 (centres undefined) | > 1000 | 28.4 | > 1000
CCOC(=O)C12C(=O)OCC=C1COC2c1ccc(Cl)cc1 (centres undefined) | 118 | > 1000 | > 1000
CCOC(=O)C12C(=O)OCC=C1COC2c1ccc(Cl)c(Cl)c1 (centres undefined) | 72.4 | > 1000 | > 1000
CCOC(=O)C12C(=O)OCC=C1COC2c1ccc(Br)cc1 (centres undefined) | 48.7 | > 1000 | > 1000
CCOC(=O)C12C(=O)OCC=C1COC2c1ccc(C(C)(C)C)cc1 (centres undefined) | 25.4 | > 1000 | > 1000
CCOC(=O)C12C(=O)OCC=C1COC2c1ccc(OC)cc1 (centres undefined) | 18.3 | 9.3 | > 1000
CCOC(=O)C12C(=O)OCC=C1COC2c1ccc(OC)c(OC)c1 (centres undefined) | 10 | > 1000 | > 1000
CCOC(=O)C12C(=O)OCC=C1COC2c1cc(OC)cc(OC)c1 (centres undefined) | 16 | > 1000 | > 1000
CCOC(=O)C12C(=O)OCC=C1COC2c1cc(OC)c(OC)c(OC)c1 (centres undefined) | 5.4 | 13.3 | > 1000
CCOC(=O)C12C(=O)OCC=C1COC2c1ccc(N(C)C)cc1 (centres undefined) | 23.4 | 89.6 | > 1000
CCOC(=O)C12C(=O)OCC=C1COC2c1ccc([N+](=O)[O-])cc1 (centres undefined) | 53.4 | 36.8 | > 1000
CCOC(=O)C12C(=O)OCC=C1COC2c1ccco1 (centres undefined) | 28.3 | > 1000 | > 1000
CCOC(=O)C12C(=O)OCC=C1COC2c1cccs1 (centres undefined) | 30.4 | > 1000 | > 1000
CCOC(=O)C12C(=O)OCC=C1COC2c1ccccn1 (centres undefined) | 20.7 | > 1000 | > 1000
O=c1[nH]cc(F)c(=O)[nH]1 [FLUOROURACIL] | 16.1 | 5.6 | 14.1
